Screening results deposited in PubChem by Broad Institute.
INS-1E_ATP_HTS: preserves ATP levels in cytokine-treated INS-1E cells. 0.1% of 20,000 active. protection from cytokine-induced ATP loss, % at 10 µM. INS-1E cytokine-induced death, ATP luminescence, 48 h; normalised: neutral wells 0, positive control 100. AID 488910;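 active = mean replicate protection from cytokine-induced ATP loss at least 50% and at least 75% of replicates each reaching 50%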
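Assay system: INS-1E rat insulinoma cells. Amount: 8000 cells per well. Medium: phenol-red-free RPMI with 5% fetal bovine serum. Reagent: IL-1β, TNF-α and IFN-γ cytokine mix. Doses: one compound concentration, pin transfer. Schedule: 48 h co-treatment, 10 min post-lysis read. Detection: CellTiter-Glo luminescence measuring cellular ATP.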
A1_apoptosis_2: A1 inhibition read as caspase activation; caspase activation, % (test concentration not listed); MEF A1-2A-BIM cells, caspase-Glo luminescence, 3 h; percent of clofoctol response, DMSO zero; 24,000 tested, under 10 active; in the data active = caspase activation above about 5.9%
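system = A1-2A-BIM-expressing MEF cells | quantity = 2500 MEF cells/well | dosing = 50 nL compound per well, pinned | schedule = overnight cell settling, then 3 h compound exposure, 37 °C | signal = luminescence from DEVD-luciferin Caspase-Glo reagent, 1:1 in 50 mM HEPES, 1 h RT | read-out = Caspase-3/7 activation, seen as rise in luminescence signal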
T_cruzi_HTS: inhibitors of intracellular Trypanosoma cruzi. 4.9% of 22,000 active. activity score (inhibition), % at 5.01 µM. intracellular Trypanosoma cruzi in host cells, plate reader; in the data active = activity score above about 55%;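 note: parasites and compound incubated about four days before reading; 0% = median of neutral control wells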
Starred values were filed as active, the others as inactive; / = not tested or not shown. Only a selection was taken, and hits are over-represented in it overall.

SMILES INS-1E_ATP_HTS A1_apoptosis_2 T_cruzi_HTS
C[C@H](CO)N1C[C@H](C)[C@H](CN(C)S(C)(=O)=O)Oc2ncc(C#Cc3ccc(F)cc3)cc2C1=O / / 10.5
C[C@H]1CN([C@@H](C)CO)C(=O)CCCn2cc(nn2)CO[C@@H]1CN(C)C(=O)c1ccccc1 / -0.7 -12.7
C[C@H]1CN([C@@H](C)CO)C(=O)Cc2cc(NC(=O)Nc3ccc(C(F)(F)F)cc3)ccc2O[C@H]1CN(C)Cc1ccc(Oc2ccccc2)cc1 -18.8 -1.3 4.4
C[C@@H]1CCCCO[C@H](CN(C)C(=O)Nc2ccc(C(F)(F)F)cc2)[C@H](C)CN([C@H](C)CO)C(=O)c2cc(NC(=O)C3CCCCC3)ccc2O1 / -1.0 /
C[C@H](CO)N1C[C@H](C)[C@H](CN(C)CC2CCCCC2)Oc2ccc(NC(=O)Nc3ccc(C(F)(F)F)cc3)cc2CC1=O -78.6 0.2 60.4*
COc1ccc(S(=O)(=O)Nc2ccc3c(c2)CC(=O)N([C@H](C)CO)C[C@@H](C)[C@@H](CN(C)Cc2ccc(C(=O)Nc4ccccc4N)cc2)O3)cc1 -18.2 0.3 50.1
C[C@@H]1CN([C@H](C)CO)C(=O)c2cccc(NC(=O)c3nc4ccccc4s3)c2O[C@@H]1CN(C)S(=O)(=O)c1cccs1 -2.9 2.9 4.4
C[C@@H]1CN([C@H](C)CO)C(=O)Cc2cc(NC(=O)c3ccncc3)ccc2O[C@H]1CN(C)Cc1ccc(C(F)(F)F)cc1 5.0 -0.2 19.0
C[C@@H]1CN([C@@H](C)CO)C(=O)Cc2cc(NC(=O)CCN3CCOCC3)ccc2O[C@@H]1CN(C)Cc1ccc(C(=O)O)cc1 1.0 / -11.1
Cc1ccc(S(=O)(=O)N(C)C[C@@H]2Oc3ncc(-c4cccc(C(F)(F)F)c4)cc3C(=O)N([C@H](C)CO)C[C@@H]2C)cc1 / -0.2 61.0*
C[C@@H]1CN([C@H](C)CO)C(=O)c2cccc(NC(=O)c3cnccn3)c2O[C@H]1CN(C)Cc1ccncc1 1.6 2.3 5.5
C[C@H]1CN([C@@H](C)CO)C(=O)c2cccc(NC(=O)C3CCCCC3)c2O[C@@H]1CN(C)S(=O)(=O)c1ccccc1 1.6 / 5.4
C[C@@H]1CN([C@@H](C)CO)C(=O)c2cc(NS(=O)(=O)c3ccc(Cl)cc3)ccc2O[C@H]1CN(C)Cc1ccc(Cl)c(Cl)c1 -8.4 1.3 58.2*
C[C@@H]1CCCCO[C@H](CN(C)Cc2ccc(Cl)c(Cl)c2)[C@@H](C)CN([C@@H](C)CO)C(=O)c2cc(NC(=O)c3ccccc3)ccc2O1 / 0.2 /
